Key:
[1] = target: Neuronal acetylcholine receptor; alpha4/beta2 (Homo sapiens, UniProt P17787+P43681); assay: Binding affinity against nicotinic acetylcholine receptor alpha4-beta2 in human HEK293 cells using [3H]- nicotine as radioligand; format: cell-based
[2] = target: Neuronal acetylcholine receptor; alpha4/beta2 (Rattus norvegicus, UniProt P09483+P12390); assay: Inhibition of [3H]-nicotine binding to nicotinic acetylcholine receptor alpha4-beta2 in rat cortex
[3] = target: Neuronal acetylcholine receptor subunit alpha-7 (Homo sapiens, UniProt P36544); assay: Inhibition of [3H]alpha-bungarotoxin binding to nicotinic acetylcholine receptor alpha7 of IMR32 cells; format: cell-based, IMR-32
Neuronal acetylcholine receptor subunit alpha-7, sequence (P36544 whole entry): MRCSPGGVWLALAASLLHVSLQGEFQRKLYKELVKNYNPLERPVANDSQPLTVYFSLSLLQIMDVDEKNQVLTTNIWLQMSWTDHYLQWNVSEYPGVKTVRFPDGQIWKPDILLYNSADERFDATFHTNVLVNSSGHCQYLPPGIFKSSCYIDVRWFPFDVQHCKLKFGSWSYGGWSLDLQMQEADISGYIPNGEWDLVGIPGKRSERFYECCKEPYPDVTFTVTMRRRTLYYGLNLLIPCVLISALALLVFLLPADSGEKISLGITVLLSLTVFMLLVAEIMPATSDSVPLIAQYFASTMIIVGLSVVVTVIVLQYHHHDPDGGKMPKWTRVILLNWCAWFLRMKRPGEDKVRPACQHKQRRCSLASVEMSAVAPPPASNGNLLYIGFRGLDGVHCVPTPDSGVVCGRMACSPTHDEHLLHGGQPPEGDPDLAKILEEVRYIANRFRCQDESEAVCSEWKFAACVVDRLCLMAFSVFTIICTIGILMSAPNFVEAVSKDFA

[4] = target: Neuronal acetylcholine receptor; alpha3/beta4 (Homo sapiens, UniProt P30926+P32297); assay: Inhibition of [3H]epibatidine binding to nicotinic acetylcholine receptor alpha3-beta4 of IMR32 cells; format: cell-based, IMR-32
Neuronal acetylcholine receptor; alpha3/beta4, sequence (P30926 whole entry): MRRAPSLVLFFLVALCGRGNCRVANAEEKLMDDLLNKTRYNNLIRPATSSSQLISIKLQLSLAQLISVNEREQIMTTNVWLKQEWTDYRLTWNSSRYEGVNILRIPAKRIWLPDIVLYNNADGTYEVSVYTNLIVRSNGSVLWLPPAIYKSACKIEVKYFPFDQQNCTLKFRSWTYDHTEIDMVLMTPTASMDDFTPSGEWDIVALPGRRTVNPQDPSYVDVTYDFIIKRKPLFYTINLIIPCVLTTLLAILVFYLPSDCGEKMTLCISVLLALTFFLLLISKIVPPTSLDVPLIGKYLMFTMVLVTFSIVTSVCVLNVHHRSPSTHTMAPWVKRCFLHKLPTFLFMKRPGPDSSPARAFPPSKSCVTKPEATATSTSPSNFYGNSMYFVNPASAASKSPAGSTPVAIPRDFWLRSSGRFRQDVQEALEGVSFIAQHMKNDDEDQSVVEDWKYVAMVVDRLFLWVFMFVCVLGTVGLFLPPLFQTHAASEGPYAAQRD
Neuronal acetylcholine receptor; alpha3/beta4, sequence (P32297 whole entry): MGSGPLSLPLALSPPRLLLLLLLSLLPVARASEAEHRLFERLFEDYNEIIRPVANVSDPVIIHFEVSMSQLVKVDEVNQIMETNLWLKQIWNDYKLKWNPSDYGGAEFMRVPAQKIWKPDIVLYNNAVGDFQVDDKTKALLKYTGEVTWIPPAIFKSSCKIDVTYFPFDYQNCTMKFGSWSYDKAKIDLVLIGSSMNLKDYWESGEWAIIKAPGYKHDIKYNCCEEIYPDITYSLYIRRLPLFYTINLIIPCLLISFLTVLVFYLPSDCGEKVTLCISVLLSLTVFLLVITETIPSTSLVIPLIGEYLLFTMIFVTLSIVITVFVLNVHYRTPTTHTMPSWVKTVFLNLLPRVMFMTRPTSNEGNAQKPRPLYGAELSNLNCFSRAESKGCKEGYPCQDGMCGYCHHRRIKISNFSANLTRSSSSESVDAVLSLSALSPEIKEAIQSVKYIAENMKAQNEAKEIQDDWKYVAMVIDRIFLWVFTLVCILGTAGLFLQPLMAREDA
Method in brief: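 Displacement of [3H]epibatidine binding in IMR32 cells, taken as the α3β4 nAChR site.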

[5] = Inhibition of [3H]alpha-bungarotoxin binding to nicotinic acetylcholine receptor alpha-1-beta-1-delta-gamma of electroplax; design: species or system pisces

Neuronal acetylcholine receptor; alpha4/beta2 (Homo sapiens, UniProt P17787+P43681), sequence (P17787 whole entry): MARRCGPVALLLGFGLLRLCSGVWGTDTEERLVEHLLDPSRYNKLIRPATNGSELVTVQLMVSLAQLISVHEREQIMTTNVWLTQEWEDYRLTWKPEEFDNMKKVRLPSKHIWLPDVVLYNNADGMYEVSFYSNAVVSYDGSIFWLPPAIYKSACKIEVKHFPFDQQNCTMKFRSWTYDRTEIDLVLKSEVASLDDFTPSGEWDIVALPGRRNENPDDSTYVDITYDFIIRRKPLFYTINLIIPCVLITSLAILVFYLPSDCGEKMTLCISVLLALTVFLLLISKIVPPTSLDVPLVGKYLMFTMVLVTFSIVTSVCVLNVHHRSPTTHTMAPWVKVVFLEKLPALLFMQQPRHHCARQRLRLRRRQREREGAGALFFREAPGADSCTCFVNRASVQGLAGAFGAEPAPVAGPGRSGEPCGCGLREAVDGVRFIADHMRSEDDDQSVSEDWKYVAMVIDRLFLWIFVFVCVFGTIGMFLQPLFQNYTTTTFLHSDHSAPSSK
Neuronal acetylcholine receptor; alpha4/beta2 (Homo sapiens, UniProt P17787+P43681), sequence (P43681 whole entry): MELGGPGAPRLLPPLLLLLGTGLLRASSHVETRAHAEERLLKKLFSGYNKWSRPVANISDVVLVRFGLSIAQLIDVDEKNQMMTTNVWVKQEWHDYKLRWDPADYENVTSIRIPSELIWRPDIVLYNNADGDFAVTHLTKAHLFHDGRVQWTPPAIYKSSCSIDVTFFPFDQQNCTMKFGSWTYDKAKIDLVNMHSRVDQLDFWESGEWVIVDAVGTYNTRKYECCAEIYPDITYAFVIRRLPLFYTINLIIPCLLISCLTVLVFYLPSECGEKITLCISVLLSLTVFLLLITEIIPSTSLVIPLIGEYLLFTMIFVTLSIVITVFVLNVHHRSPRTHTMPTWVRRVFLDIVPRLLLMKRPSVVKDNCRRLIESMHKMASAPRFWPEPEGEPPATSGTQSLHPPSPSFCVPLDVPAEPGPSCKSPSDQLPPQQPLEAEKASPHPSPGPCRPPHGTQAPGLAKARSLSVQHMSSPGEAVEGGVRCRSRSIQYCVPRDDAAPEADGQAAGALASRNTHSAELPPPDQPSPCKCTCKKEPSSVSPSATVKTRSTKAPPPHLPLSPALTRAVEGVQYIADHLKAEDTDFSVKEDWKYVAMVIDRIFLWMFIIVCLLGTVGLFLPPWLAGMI
Neuronal acetylcholine receptor; alpha4/beta2 (Rattus norvegicus, UniProt P09483+P12390), sequence (P09483 whole entry): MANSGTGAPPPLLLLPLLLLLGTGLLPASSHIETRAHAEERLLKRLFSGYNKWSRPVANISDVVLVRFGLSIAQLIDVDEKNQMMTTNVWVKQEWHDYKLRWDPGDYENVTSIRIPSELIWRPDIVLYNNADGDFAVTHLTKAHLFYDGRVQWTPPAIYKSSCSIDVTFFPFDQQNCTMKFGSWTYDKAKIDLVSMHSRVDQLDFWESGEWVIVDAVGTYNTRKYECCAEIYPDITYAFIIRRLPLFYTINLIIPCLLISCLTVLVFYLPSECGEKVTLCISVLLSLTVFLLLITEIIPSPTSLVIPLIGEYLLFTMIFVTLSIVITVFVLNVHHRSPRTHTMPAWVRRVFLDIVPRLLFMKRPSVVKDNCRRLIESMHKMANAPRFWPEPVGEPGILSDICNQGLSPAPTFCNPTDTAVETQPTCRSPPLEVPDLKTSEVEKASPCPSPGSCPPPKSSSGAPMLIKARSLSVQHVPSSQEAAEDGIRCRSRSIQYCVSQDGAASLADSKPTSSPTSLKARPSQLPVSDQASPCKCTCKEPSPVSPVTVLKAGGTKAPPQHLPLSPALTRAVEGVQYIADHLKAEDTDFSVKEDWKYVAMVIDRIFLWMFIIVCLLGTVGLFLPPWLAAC
Neuronal acetylcholine receptor; alpha4/beta2 (Rattus norvegicus, UniProt P09483+P12390), sequence (P12390 whole entry): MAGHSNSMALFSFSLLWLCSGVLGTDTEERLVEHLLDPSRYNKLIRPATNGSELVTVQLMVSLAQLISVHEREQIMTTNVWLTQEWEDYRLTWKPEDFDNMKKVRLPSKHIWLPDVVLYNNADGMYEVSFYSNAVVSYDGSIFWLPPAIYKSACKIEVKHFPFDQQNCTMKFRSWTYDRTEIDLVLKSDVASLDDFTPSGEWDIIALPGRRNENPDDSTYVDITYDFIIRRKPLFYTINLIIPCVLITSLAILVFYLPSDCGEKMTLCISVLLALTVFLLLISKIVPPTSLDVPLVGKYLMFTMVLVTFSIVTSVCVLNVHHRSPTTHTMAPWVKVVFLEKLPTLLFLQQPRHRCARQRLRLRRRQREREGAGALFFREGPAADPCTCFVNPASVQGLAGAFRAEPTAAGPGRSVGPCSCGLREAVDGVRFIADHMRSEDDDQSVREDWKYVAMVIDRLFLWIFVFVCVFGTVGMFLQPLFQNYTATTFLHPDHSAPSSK

SMILES	Ki [1] [nM]	also measured
COc1ccc2c(c1)CC1CNCC2C1 (stereo unspecified)	1.4	Ki [2]: 3.2 nM; Ki [3]: 2400 nM; Ki [4]: 810 nM
COc1ccc(-c2ccc3c(c2)CC2CNCC3C2)cc1 (stereo unspecified)	370	
FC(F)Oc1ccc2c(c1)CC1CNCC2C1 (stereo unspecified)	7	Ki [3]: 1700 nM
FC(F)(F)c1ccc(-c2ccc3c(c2)CC2CNCC3C2)cc1 (stereo unspecified)	200	
c1ccc(-c2ccc3c(c2)CC2CNCC3C2)cc1 (stereo unspecified)	> 500	
COc1ccc2c(c1O)CC1CNCC2C1 (stereo unspecified)	13	
Oc1cccc2c1CC1CNCC2C1 (stereo unspecified)	2.9	
c1cncc(-c2ccc3c(c2)CC2CNCC3C2)c1 (stereo unspecified)	> 500	
COc1ccc2c(c1)C1CNCC(C2)C1 (stereo unspecified)		Ki [2]: 90 nM
O=c1oc2ccc3c(c2o1)CC1CNCC3C1 (stereo unspecified)	> 500	
O=[N+]([O-])c1ccc2c(c1)C1CNCC(C2)C1 (stereo unspecified)	6.5	Ki [4]: 980 nM
O=[N+]([O-])c1ccc2c(c1)CC1CNCC2C1 (stereo unspecified)	4.9	Ki [4]: 340 nM
COC(=O)c1ccc2c(c1)CC1CNCC2C1 (stereo unspecified)	34	
Fc1ccc2c(c1)CC1CNCC2C1 (stereo unspecified)	2	Ki [3]: 350 nM; Ki [4]: 710 nM
Fc1cccc2c1CC1CNCC2C1 (stereo unspecified)	6.5	Ki [3]: 830 nM
CC(C)(O)c1ccc2c(c1)CC1CNCC2C1 (stereo unspecified)	264	
COc1cccc2c1CC1CNCC2C1 (stereo unspecified)	> 500	
Nc1cccc(-c2ccc3c(c2)CC2CNCC3C2)c1 (stereo unspecified)	> 500	
CC(C)c1ccc2c(c1)CC1CNCC2C1 (stereo unspecified)	72	
CCOc1ccc2c(c1)CC1CNCC2C1 (stereo unspecified)	13	
Oc1ccc2c(c1)C1CNCC(C2)C1 (stereo unspecified)		Ki [2]: 75 nM
O=[N+]([O-])c1cccc2c1C1CNCC(C2)C1 (stereo unspecified)	14	
Fc1ccc2c(c1F)CC1CNCC2C1 (stereo unspecified)	0.44	Ki [5]: 3000 nM; Ki [3]: 520 nM; Ki [4]: 810 nM
NC(=O)COc1ccc2c(c1)CC1CNCC2C1 (stereo unspecified)	> 500	
c1ccc2c(c1)CC1CNCC2C1 (stereo unspecified)	34	Ki [2]: 65 nM
c1cc2c(c3c1CC1CNCC3C1)OCO2 (stereo unspecified)	5.7	Ki [5]: 4500 nM; Ki [3]: 5100 nM; Ki [4]: 1900 nM
Oc1ccc2c(c1)CC1CNCC2C1 (stereo unspecified)	90	
O=c1cccc2n1C[C@@H]1CNC[C@H]2C1 [CYTISINICLINE]	0.23	Ki [5]: 250 nM; Ki [3]: 4200 nM
